Laboratory results: ChEMBL document CHEMBL1649158, “Emergence of plasmid-mediated quinolone resistance among non-Typhi Salmonella enterica isolates from humans in the United States” (2009)
Converted amounts (≈) assume the structure as drawn.

Key:
Salmonella enteritidis = test: Antimicrobial activity against ampicillin- and streptomycin-resistant Salmonella enterica serotype Enteritidis isolate AM25798 expressing qnrS1 gene by broth microdilution method
Salmonella typhimurium [1] = test: Antimicrobial activity against Salmonella enterica serotype Typhimurium isolate AM29869 expressing qnrS1 gene by broth microdilution method
[2] = Antimicrobial activity against tetracycline-resistant Salmonella enterica serotype Saintpaul isolate AM30594 expressing qnrS1 gene by broth microdilution method
Salmonella typhimurium [3] = test: Antimicrobial activity against multidrug-resistant Salmonella enterica serotype Typhimurium var. O:5 isolate AM25008 expressing aac(6')-Ib-cr gene by broth microdilution method
Salmonella enterica [4] = test: Antimicrobial activity against nalidixic acid-resistant Salmonella enterica serotype Kiambu isolate AM27031 expressing qnrB5 gene by broth microdilution method; format: functional
How it was run: (§1)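 MICs for 14 to 17 antimicrobial agents were measured by commercial broth microdilution panels. Isolates were screened for aac(6′)-Ib by SYBR green real-time PCR: 0.4 μM each primer, 35 cycles (95°C 20 s, 55°C 30 s, 72°C 30 s), then a 70–90°C melt curve.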

[5] = Antimicrobial activity against multidrug-resistant Salmonella enterica serotype Corvallis isolate AM25736 expressing qnrS1 gene by broth microdilution method
[6] = Antimicrobial activity against Salmonella enterica serotype Corvallis isolate AM25927 expressing qnrS1 gene by broth microdilution method
[7] = Antimicrobial activity against tetracycline- and trimethoprim-sulfamethoxazole-resistant Salmonella enterica serotype Saintpaul isolate AM26790 expressing qnrS1 gene by broth microdilution method
Salmonella typhimurium [8] = test: Antimicrobial activity against multidrug-resistant Salmonella enterica serotype Typhimurium isolate AM27125 expressing qnrB5 gene by broth microdilution method
[9] = Antimicrobial activity against multidrug-resistant Salmonella enterica serotype Montevideo isolate AM28704 expressing qnrA1 gene by broth microdilution method
[10] = Antimicrobial activity against multidrug-resistant Salmonella enterica serotype Corvallis isolate AM20376 expressing qnrS1 gene by broth microdilution method
Salmonella enterica [11] = test: Antimicrobial activity against Salmonella enterica serotype telelkebir isolate AM21420 expressing qnrB5 gene by broth microdilution method; format: functional; how it was run: as §1
Salmonella enterica [12] = test: Antimicrobial activity against multidrug-resistant Salmonella enterica serotype Cubana isolate AM28764 expressing qnrB2 gene by broth microdilution method; format: functional; how it was run: as §1
Salmonella typhimurium [13] = test: Antimicrobial activity against Salmonella enterica serotype Typhimurium isolate AM29365 expressing qnrS1 gene by broth microdilution method
[14] = Antimicrobial activity against trimethoprim-sulfamethoxazole-resistant Salmonella enterica serotype Montevideo isolate AM19383 expressing qnrS1 gene by broth microdilution method
Salmonella enterica [15] = test: Antimicrobial activity against Salmonella enterica serotype Aqua isolate AM26209 expressing qnrB5 gene by broth microdilution method; format: functional
How it was run: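 Broth microdilution panel of 14 to 17 antimicrobial agents against human clinical non-Typhi Salmonella isolates, read as MIC. The study enrolled isolates with decreased ciprofloxacin susceptibility (≥0.25 mg/liter). qnr genes were detected by previously described methods. 2006 data are preliminary.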

Salmonella typhimurium [16] = test: Antimicrobial activity against multidrug-resistant Salmonella enterica serotype Typhimurium isolate AM27549 expressing qnrS1 gene by broth microdilution method
Salmonella typhimurium [17] = test: Antimicrobial activity against multidrug-resistant Salmonella enterica serotype Typhimurium isolate AM27315 expressing qnrS1 gene by broth microdilution method

In the case of `O=C(O)c1cn(C2CC2)c2cc(N3CCNCC3)c(F)cc2c1=O` [CIPROFLOXACIN], the MIC (Salmonella enteritidis) is reported as 0.5 µg/mL (≈ 1.51 µM), the MIC (Salmonella typhimurium [1]) is reported as 0.5 µg/mL (≈ 1.51 µM) and the MIC [2] is reported as 0.5 µg/mL (≈ 1.51 µM). The MIC (Salmonella typhimurium [3]) was 1 µg/mL (≈ 3.02 µM), the MIC (Salmonella enterica [4]) was 0.5 µg/mL (≈ 1.51 µM) and the MIC [5] was 0.25 µg/mL (≈ 0.754 µM). For the same compound, the MIC [6] was 0.25 µg/mL (≈ 0.754 µM), the MIC [7] was 0.5 µg/mL (≈ 1.51 µM) and the MIC (Salmonella typhimurium [8]) was 0.5 µg/mL (≈ 1.51 µM). It also gave an MIC [9] of 0.25 µg/mL (≈ 0.754 µM), an MIC [10] of 0.5 µg/mL (≈ 1.51 µM) and an MIC (Salmonella enterica [11]) of 0.5 µg/mL (≈ 1.51 µM). For the same compound, the MIC (Salmonella enterica [12]) was 0.5 µg/mL (≈ 1.51 µM), the MIC (Salmonella typhimurium [13]) was 0.5 µg/mL (≈ 1.51 µM) and the MIC [14] was 0.5 µg/mL (≈ 1.51 µM). It also gave an MIC (Salmonella enterica [15]) of 0.25 µg/mL (≈ 0.754 µM), an MIC (Salmonella typhimurium [16]) of 0.5 µg/mL (≈ 1.51 µM) and an MIC (Salmonella typhimurium [17]) of 0.5 µg/mL (≈ 1.51 µM).
